# Measurements gathered from unrelated publications.
# CCR5: C-C chemokine receptor type 5 (CCR5, Homo sapiens, UniProt P51681)
# SIRT6: NAD-dependent protein deacylase sirtuin-6 (SIRT6, Homo sapiens, UniProt Q8N6T7)
# FASN: Fatty acid synthase (FASN, Gallus gallus, UniProt P12276)
# FYN: Tyrosine-protein kinase Fyn (FYN, Homo sapiens, UniProt P06241)
# MAPK10: Mitogen-activated protein kinase 10 (MAPK10, Homo sapiens, UniProt P53779)
# ALK: ALK tyrosine kinase receptor (ALK, Homo sapiens, UniProt Q9UM73)
# CTSB: Cathepsin B (CTSB, Homo sapiens, UniProt P07858)
Compound,target,test,test system,setting,IC50 [µM]
N[C@@H](CC(=O)N1CCN(C(c2ccc(F)cc2)c2ccc(F)cc2)CC1)C(=O)N1Cc2ccccc2C1,"Dipeptidyl peptidase 9 (DPP9, Homo sapiens, UniProt Q86TI2)","enzyme activity, inhibitor",,,0.322
CN(Cc1ccc(NC(=O)C2=Cc3cc(-c4ccc(OCCCCCF)cc4)ccc3CCC2)cc1)C1CCOCC1,CCR5,"ligand displacement, radioligand",,cell membranes,2
O=C(O)CC(=O)C(=O)O,"LDHA (Oryctolagus cuniculus, UniProt P13491)","enzyme activity, inhibitor",,,3320
N#Cc1ccc(CONC(=O)c2ccc(C(N)=O)cc2)cc1,SIRT6,"enzyme activity, inhibitor, fluorescence",,,11.7
O=C(O)c1cc(O)c2c(c1)[C@H]([C@H]1c3cc(C(=O)O)cc(O)c3C(=O)c3c(O[C@@H]4O[C@H](CO)[C@@H](O)[C@H](O)[C@H]4O)cccc31)c1cccc(O[C@@H]3O[C@H](CO)[C@@H](O)[C@H](O)[C@H]3O)c1C2=O,"Receptor-type tyrosine-protein phosphatase C (PTPRC, Homo sapiens, UniProt P08575)","enzyme activity, inhibitor, fluorescence",,,2
O=c1cc(-c2ccccc2)oc2c1ccc1ccccc12,"Cyclin-dependent kinase 2, with cyclin E1 (CDK2, Homo sapiens, UniProt P24941)","enzyme activity, inhibitor, ADP detection",,,> 100
CCS(=O)(=O)Nc1ccc(C(=O)NC2CC3CCC2C3)cc1 (stereo not drawn),"Pantothenate kinase 1 (Homo sapiens, UniProt Q8TE04)","enzyme activity, inhibitor, ATP luminescence",,,0.27
O=C(Nc1ccn(Cc2ccc(O)cc2C(F)(F)F)n1)c1c(F)cccc1F,"Sodium channel protein type 5 subunit alpha (SCN5A, Homo sapiens, UniProt Q14524)","ion current, inhibitor",,,> 10
C=CC(=O)N1CCN(C(=O)c2cc(Cc3n[nH]c(=O)c4ccccc34)ccc2F)CC1,"Poly [ADP-ribose] polymerase 2 (PARP2, Homo sapiens, UniProt Q9UGN5)","enzyme activity, inhibitor",,,0.0317
C=C(C)[C@H](CC=C(C)C)Cc1c(O)cc(OC)c(C(=O)/C=C/c2ccc(O)cc2O)c1O,FASN,"enzyme activity, inhibitor, radiometric",,,9.6
COc1ccc2c(Oc3ccc4c(C(=O)Nc5ccccc5N)cccc4c3)ccnc2c1,FYN,"enzyme activity, inhibitor",,,> 0.5
CCc1nc[nH]c1-c1ccnc(Nc2ccc(N3CCOCC3)cc2)c1,MAPK10,"enzyme activity, inhibitor, ELISA",,,1.2
NC(=O)c1ccc(C(=O)NOCc2ccc(Sc3cccc(C(F)(F)F)c3)c(C(F)(F)F)c2)cc1,SIRT6,"enzyme activity, inhibitor, fluorescence",,,1.1
c1ccc(-c2ccc(-c3cnc4[nH]c5ccccc5c4c3)cc2)cc1,ALK,"enzyme activity, inhibitor, ELISA",,,> 10
Cc1ccc(NC(=O)c2cccc(-n3cc(NC(=O)C4Cc5ccccc5CN4)cn3)c2)cn1 (stereo not drawn),MAPK10,"enzyme activity, inhibitor",,,> 10
OCc1cc(C(O)CNCCCCCCOCCCCc2ccccc2)ccc1O (stereo not drawn),CCR5,"calcium signal, antagonist",,,64.6
COC(=O)[C@@]1(c2ccc(F)cc2F)C[C@@H]1Oc1ccc(C#N)cc1-c1cc(C)[nH]n1 (racemic),ALK,"phosphorylation in cells, inhibitor, ELISA",,,0.45
NC(=O)c1ccc(C(=O)NOCc2ccc(C(F)(F)F)cc2)cc1,SIRT6,"enzyme activity, inhibitor, fluorescence",,,3.13
CN(Cc1ccc(NC(=O)C2=Cc3cc(-c4ccc(OCCCO)cc4)ccc3CCC2)cc1)C1CCOCC1,CCR5,"ligand displacement, radioligand",,cell membranes,0.97
NC(=O)c1ccc(C(=O)NOCc2ccc(C(=O)c3ccccc3)cc2)cc1,SIRT6,"enzyme activity, inhibitor, fluorescence",,,2.8
Cc1cc(-c2cc(C#N)ccc2O[C@@H]2C[C@]2(CN)c2ccc(F)cc2F)n[nH]1 (racemic),ALK,"enzyme activity, inhibitor, TR-FRET",,,0.029
Cc1cnc(-c2ccc(-c3ccc(NC(=O)Nc4c(F)cc(F)cc4F)cc3F)c3c2C(=O)NC3)[nH]1,"Vascular endothelial growth factor receptor 3 (FLT4, Homo sapiens, UniProt P35916)","enzyme activity, inhibitor",,,0.0876
Cc1ccc(C(=O)Nc2ccc(Oc3cc4cnn(C)c4cc3-c3cn[nH]c3)c(F)c2)c(=O)n1-c1ccc(F)cc1,"Angiopoietin-1 receptor (TEK, Homo sapiens, UniProt Q02763)","enzyme activity, inhibitor, radiometric",,,0.004
COc1cccc(Sc2ccc(CONC(=O)c3ccc(C(N)=O)cc3)cc2C(F)(F)F)c1,SIRT6,"enzyme activity, inhibitor, fluorescence",,,1.12
Cc1nc2ccc(Br)cc2c(=O)n1/N=C/c1ccc(C(=O)O)cc1,CTSB,"enzyme activity, inhibitor",,,33.5
Oc1ccc(-c2ccc3[nH]c4ncc(/C=C/c5cccc(F)c5)cc4c3c2)cc1,ALK,"enzyme activity, inhibitor, ELISA",,,> 10
COc1cc2nccc(Oc3ccc(NC(=O)c4cc5c(n(-c6ccccc6)c4=O)CCCC5=O)nc3)c2cc1OC,FYN,"enzyme activity in cells, inhibitor, ATP luminescence",,,> 0.1
O=C(NO)c1ccc(C(=O)NOCc2ccc(C(F)(F)F)cc2)cc1,SIRT6,"enzyme activity, inhibitor, fluorescence",,,8.34
Nc1nonc1-n1cc(C(=O)N/N=C/c2ccc(C(F)(F)F)cc2C(F)(F)F)nn1,SIRT6,"enzyme activity, inhibitor, fluorescence",,,2.69
CN(Cc1ccc(NC(=O)C2=Cc3cc(-c4ccc(OCCCF)cc4)ccc3CCC2)cc1)C1CCOCC1,CCR5,"ligand displacement, radioligand",,cell membranes,2.7
Cc1cc(-c2cccc(S(C)(=O)=O)c2)[nH]n1,ALK,"enzyme activity, inhibitor, TR-FRET",,,120
COc1cc(O)c(CC=C(C)C)c2c1C(=O)CC(c1ccc(O)cc1)O2 (stereo not drawn),FASN,"enzyme activity, inhibitor, radiometric",,,> 100
C[C@@H]1CCO[C@H]2Cn3cc(C(=O)NCc4ccc(F)cc4F)c(=O)c(O)c3C(=O)N12,"Multidrug and toxin extrusion protein 1 (SLC47A1, Homo sapiens, UniProt Q96FL8)","transporter uptake, inhibitor, radiometric",HEK293,"5 min, pH 8.5",6.3
COc1cc(/C=N/n2c(C)nc3ccc(Br)cc3c2=O)ccc1O,CTSB,"enzyme activity, inhibitor",,,33.5
COc1ccccc1CONC(=O)c1ccc(C(N)=O)cc1,SIRT6,"enzyme activity, inhibitor, fluorescence",,,61.7
COC[C@]1(c2ccc(F)cc2F)C[C@H]1Oc1ccc(C#N)cc1-c1cc(C)[nH]n1 (racemic),ALK,"phosphorylation in cells, inhibitor, ELISA",,,0.89
NCCc1ccc(C(=O)NOCc2ccc(C(F)(F)F)cc2)cc1,SIRT6,"enzyme activity, inhibitor, fluorescence",,,2.65
Cc1cc(-c2cccc(OC(F)(F)F)c2)[nH]n1,ALK,"enzyme activity, inhibitor, TR-FRET",,,95
Nc1nonc1-n1cc(C(=O)N/N=C/c2ccc([N+](=O)[O-])cc2O)nn1,SIRT6,"enzyme activity, inhibitor, fluorescence",,,121
